Measured values reported in ChEMBL document CHEMBL4689842, “EUbOPEN Chemogenomics Library wave 1” (2021).

Test system: Fibroblast
Assay: Multiplex assay against human fibroblast
Type: toxicity, cell-based
How it was run: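 Values for tubulin, mitochondrial-mass and membrane-permeability phenotypes are per cents of cells with healthy nuclei. These cells were identified by CellPathfinder machine-learning gating of live cells that had been stained at seeding with Hoechst33342, BioTracker Green Microtubule Cytoskeleton Dye, MitoTracker Red and Annexin V Alexa Fluor 680 and imaged on a CQ1 microscope at 37°C and 5% CO2 after compound addition. The gating first set Hoechst high-intensity objects apart from normal cells, then split normal cells into healthy, pyknosed or fragmented nuclei, and pyknosed cells into mitotic or apoptotic.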

[1] = 12 h, 1 µM, compound concentration 1 uM, replicate 1
[2] = 12 h, 1 µM, compound concentration 1 uM, replicate 2
[3] = 12 h, 10 µM, compound concentration 10 uM, replicate 1
[4] = 12 h, 10 µM, compound concentration 10 uM, replicate 2
[5] = 24 h, 1 µM, compound concentration 1 uM, replicate 1
[6] = 24 h, 1 µM, compound concentration 1 uM, replicate 2
[7] = 24 h, 10 µM, compound concentration 10 uM, replicate 1
[8] = 24 h, 10 µM, compound concentration 10 uM, replicate 2
[9] = 48 h, 1 µM, compound concentration 1 uM, replicate 1
[10] = 48 h, 1 µM, compound concentration 1 uM, replicate 2
[11] = 48 h, 10 µM, compound concentration 10 uM, replicate 1
[12] = 48 h, 10 µM, compound concentration 10 uM, replicate 2

## CCOC(=O)c1c(C)[nH]c2ccc3c(c12)CN1CCc2cc(OC)ccc2C1O3 (stereo unspecified)
[1]
  Population Apoptotic (%): 69%
  Population Fragmented Nuclei (%): 21%
  Population Healthy Nuclei (%): 51%
  Population Hoechst High Intensity Objects (%): 8%
  Population Membrane Permeable-Phenotype (%): 8%
  Population Mitochondria Different-Phenotype (%): 23%
  Population Mitotic Cells (%): 30%
  Population Normal (%): 91%
  Population Pyknosed Nuclei (%): 26%
  Population Tubulin-Different-Phenotype (%): 43%
  Total Cell Count: 150
[2]
  Population Apoptotic (%): 9%
  Population Fragmented Nuclei (%): 9%
  Population Healthy Nuclei (%): 76%
  Population Hoechst High Intensity Objects (%): 9%
  Population Membrane Permeable-Phenotype (%): 3%
  Population Mitochondria Different-Phenotype (%): 70%
  Population Mitotic Cells (%): 90%
  Population Normal (%): 90%
  Population Pyknosed Nuclei (%): 14%
  Population Tubulin-Different-Phenotype (%): 62%
  Total Cell Count: 65
[3]
  Population Apoptotic (%): 82%
  Population Fragmented Nuclei (%): 18%
  Population Healthy Nuclei (%): 38%
  Population Hoechst High Intensity Objects (%): 7%
  Population Membrane Permeable-Phenotype (%): 12%
  Population Mitochondria Different-Phenotype (%): 74%
  Population Mitotic Cells (%): 17%
  Population Normal (%): 92%
  Population Pyknosed Nuclei (%): 43%
  Population Tubulin-Different-Phenotype (%): 80%
  Total Cell Count: 88
[4]
  Population Apoptotic (%): 80%
  Population Fragmented Nuclei (%): 2%
  Population Healthy Nuclei (%): 75%
  Population Hoechst High Intensity Objects (%): 11%
  Population Membrane Permeable-Phenotype (%): 70%
  Population Mitochondria Different-Phenotype (%): 100%
  Population Mitotic Cells (%): 20%
  Population Normal (%): 88%
  Population Pyknosed Nuclei (%): 22%
  Population Tubulin-Different-Phenotype (%): 100%
  Total Cell Count: 84
[5]
  Population Apoptotic (%): 62%
  Population Fragmented Nuclei (%): 29%
  Population Healthy Nuclei (%): 58%
  Population Hoechst High Intensity Objects (%): 13%
  Population Membrane Permeable-Phenotype (%): 13%
  Population Mitochondria Different-Phenotype (%): 13%
  Population Mitotic Cells (%): 37%
  Population Normal (%): 86%
  Population Pyknosed Nuclei (%): 12%
  Population Tubulin-Different-Phenotype (%): 48%
  Total Cell Count: 152
[6]
  Population Apoptotic (%): 8%
  Population Fragmented Nuclei (%): 9%
  Population Healthy Nuclei (%): 75%
  Population Hoechst High Intensity Objects (%): 5%
  Population Membrane Permeable-Phenotype (%): 1%
  Population Mitochondria Different-Phenotype (%): 58%
  Population Mitotic Cells (%): 91%
  Population Normal (%): 94%
  Population Pyknosed Nuclei (%): 14%
  Population Tubulin-Different-Phenotype (%): 35%
  Total Cell Count: 65
[7]
  Population Apoptotic (%): 70%
  Population Fragmented Nuclei (%): 27%
  Population Healthy Nuclei (%): 46%
  Population Hoechst High Intensity Objects (%): 20%
  Population Membrane Permeable-Phenotype (%): 13%
  Population Mitochondria Different-Phenotype (%): 70%
  Population Mitotic Cells (%): 30%
  Population Normal (%): 79%
  Population Pyknosed Nuclei (%): 25%
  Population Tubulin-Different-Phenotype (%): 86%
  Total Cell Count: 99
[8]
  Population Apoptotic (%): 89%
  Population Fragmented Nuclei (%): 6%
  Population Healthy Nuclei (%): 52%
  Population Hoechst High Intensity Objects (%): 11%
  Population Membrane Permeable-Phenotype (%): 83%
  Population Mitochondria Different-Phenotype (%): 100%
  Population Mitotic Cells (%): 10%
  Population Normal (%): 88%
  Population Pyknosed Nuclei (%): 41%
  Population Tubulin-Different-Phenotype (%): 100%
  Total Cell Count: 87
[9]
  Population Apoptotic (%): 64%
  Population Fragmented Nuclei (%): 32%
  Population Healthy Nuclei (%): 54%
  Population Hoechst High Intensity Objects (%): 14%
  Population Membrane Permeable-Phenotype (%): 9%
  Population Mitochondria Different-Phenotype (%): 9%
  Population Mitotic Cells (%): 35%
  Population Normal (%): 85%
  Population Pyknosed Nuclei (%): 12%
  Population Tubulin-Different-Phenotype (%): 47%
  Total Cell Count: 155
[10]
  Population Apoptotic (%): 100%
  Population Fragmented Nuclei (%): 33%
  Population Healthy Nuclei (%): 66%
  Population Hoechst High Intensity Objects (%): 11%
  Population Membrane Permeable-Phenotype (%): 6%
  Population Mitochondria Different-Phenotype (%): 3%
  Population Mitotic Cells (%): 0%
  Population Normal (%): 88%
  Population Pyknosed Nuclei (%): 0%
  Total Cell Count: 185
[11]
  Population Apoptotic (%): 90%
  Population Fragmented Nuclei (%): 36%
  Population Healthy Nuclei (%): 50%
  Population Hoechst High Intensity Objects (%): 28%
  Population Membrane Permeable-Phenotype (%): 10%
  Population Mitochondria Different-Phenotype (%): 82%
  Population Mitotic Cells (%): 10%
  Population Normal (%): 71%
  Population Pyknosed Nuclei (%): 12%
  Population Tubulin-Different-Phenotype (%): 84%
  Total Cell Count: 108
[12]
  Population Apoptotic (%): 66%
  Population Fragmented Nuclei (%): 46%
  Population Healthy Nuclei (%): 51%
  Population Hoechst High Intensity Objects (%): 25%
  Population Membrane Permeable-Phenotype (%): 0%
  Population Mitochondria Different-Phenotype (%): 74%
  Population Mitotic Cells (%): 33%
  Population Normal (%): 74%
  Population Pyknosed Nuclei (%): 1%
  Population Tubulin-Different-Phenotype (%): 89%
  Total Cell Count: 223
